Here are results for 19 molecules from ChEMBL document CHEMBL1121867, “Inhibition of separated forms of cyclic nucleotide phosphodiesterase from pig coronary arteries by 1,3-disubstituted and 1,3,8-trisubstituted xanthines” (J Med Chem, 1981).

The species named for experiment [1] is Sus scrofa. In words: Inhibition of pig coronary artery phosphodiesterase peak I cGMP specific and calmodulin sensitive at 100 uM.
For experiment [2], the species on record is Sus scrofa. In words: Inhibition of Peak II phosphodiesterase from pig coronary arteries at 100 uM.
A short description of experiment [3]: Inhibition of Peak I phosphodiesterase from pig coronary arteries. On the set-up: species or system Sus scrofa. The settings on record: read-out: I50. The essentials: (§1)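 Separated peak I and peak II phosphodiesterase forms prepared from pig coronary arteries. Hydrolysis of 1 µM cyclic nucleotide substrate was measured at 30 °C for 30 min, with enzyme diluted to give 10-20% hydrolysis without inhibitor. Compounds were added from 30% Me2SO, giving 3% Me2SO final in all tubes, including controls and blanks. I50 was read from concentration-inhibition curves over 10^-7 to 10^-4 M, or to 10^-3 M if soluble.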

Experiment [4] can be described thus: Inhibition of pig coronary artery cAMP-specific phosphodiesterase. On the set-up: species or system Sus scrofa. The settings on record: read-out: I50. The essentials: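 Separated peak I and peak II phosphodiesterase forms prepared from pig coronary arteries. Compounds were added from 30% Me2SO, giving 3% Me2SO final in all tubes, including controls and blanks. I50 was read from concentration-inhibition curves over 10^-7 to 10^-4 M, or to 10^-3 M if soluble.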

The species named for experiment [5] is Sus scrofa. In words: Inhibition of pig coronary artery phosphodiesterase peak II cyclic AMP specific at 100 uM.
For experiment [6], the species on record is Sus scrofa. Put plainly: Inhibition of pig coronary artery phosphodiesterase peak I cGMP specific and calmodulin sensitive. The following applies: concentration not given here. The procedure, abridged: as §1

Consider `Cn1c(=O)c2nc[nH]c2n(CCO)c1=O`, for which the inhibition in the experiment listed under Sus scrofa [1] was 30%; in the experiment filed under Sus scrofa [2], 23%.
The molecule `CNc1nc2c(=O)n(C)c(=O)n(CC(C)C)c2[nH]1` displayed an inhibition in the experiment filed under Sus scrofa [2] of 39%. Further, in experiment [3], the IC50 was 1.2 µM.
Turning to `CC(C)Cn1c(=O)n(C)c(=O)c2[nH]c(CO)nc21`, the figures for the IC50 in experiment [4] and in experiment [3] were 283 µM and 9.4 µM, respectively.
For `COC(=O)Cn1c(=O)c2nc[nH]c2n(CC(C)C)c1=O`, the inhibition in the experiment listed under Sus scrofa [1] is 26%; in the experiment filed under Sus scrofa [2], 40%.
In the experiment listed under Sus scrofa [2], `CC(C)Cn1c(=O)n(C)c(=O)c2[nH]c(CCCO)nc21` showed an inhibition of 29%. Also, the IC50 in experiment [3] was determined as 11 µM.
In turn, `COC(=O)CCc1nc2c(=O)n(C)c(=O)n(CC(C)C)c2[nH]1` came in with an inhibition in the experiment filed under Sus scrofa [2] of 30%. Further, the IC50 in experiment [3] is 9.8 µM.
For the molecule `CC(=O)OCCn1c(=O)n(C)c(=O)c2nc[nH]c21`, the results for the inhibition in the experiment filed under Sus scrofa [1] and in the experiment listed under Sus scrofa [2] were 43% and 27%, respectively.
With `CC(C)=CCc1nc2c([nH]1)c(=O)n(C)c(=O)n2CC(C)C`, the inhibition in the experiment filed under Sus scrofa [2] is 21%. The IC50 in experiment [3] turned out to be 6.3 µM.
As to `CC(C)Cn1c(=O)n(C)c(=O)c2[nH]nnc21`, the inhibition in the experiment filed under Sus scrofa [1] came to 35%; in the experiment filed under Sus scrofa [5] it was 1%.
`C=C(C)Cn1c(=O)n(CCC(C)C)c(=O)c2nc[nH]c21`: the inhibition in the experiment listed under Sus scrofa [1] was 38%; in the experiment filed under Sus scrofa [2], 42%.
For `CC(C)Cn1c(=O)n(C)c(=O)c2[nH]c(CCl)nc21`, the inhibition in the experiment filed under Sus scrofa [2] is 28%. In addition, the IC50 in experiment [3] was determined as 8.9 µM.
`CC(C)CCn1c(=O)c2[nH]cnc2n(CC(C)C)c1=O`: the values for the IC50 in experiment [4] and in experiment [3] were 17 µM and 86 µM, respectively.
In the case of `CC(C)Cn1c(=O)n(C)c(=O)c2[nH]c(CCC(=O)O)nc21`, the inhibition in the experiment listed under Sus scrofa [2] was found to be 12%. Further, the IC50 in experiment [3] came to 45 µM.
Regarding `C=C(C)Cn1c(=O)n(C)c(=O)c2nc[nH]c21`, the IC50 came to 36 µM in experiment [4] and 10 µM in experiment [3].
With `CC(C)Cn1c(=O)n(CC(=O)O)c(=O)c2[nH]cnc21`, the inhibition in the experiment listed under Sus scrofa [6] is 2.4%; in the experiment filed under Sus scrofa [2] it was 1.9%.
As to `Cn1c(=O)c2nc[nH]c2n(C)c1=O` [THEOPHYLLINE], the IC50 in experiment [3] was determined as 100 µM.
With `C=CCn1c(=O)n(C)c(=O)c2nc[nH]c21`, the IC50 stood at 52 µM in experiment [4] and 25 µM in experiment [3].
`COCc1nc2c([nH]1)c(=O)n(C)c(=O)n2CC(C)C`: the IC50 in experiment [4] was determined as 212 µM; in experiment [3], 5.2 µM.
As to `CC(C)Cn1c(=O)n(C)c(=O)c2[nH]c(N(C)C)nc21`, the inhibition in the experiment filed under Sus scrofa [2] was 33%. The IC50 in experiment [3] turned out to be 1.6 µM.

What is called inhibition is the percentage by which the read-out fell short of the control. Lower therefore signals little suppression.
